Assay results published in the EternaBench riboswitch data.

System: MS2 coat protein
Test: apparent Kd, MS2 coat protein; higher = weaker binding; RNA-MaP array; FMN 200 µM where present
Summary of the method: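 The apparent Kd is reported as the median of filtered per-cluster binding-curve fits. To get these curves, designs transcribed by stalled E. coli RNA polymerase on Illumina sequencing-chip clusters were titrated with SNAP-549-labelled MS2 coat protein from 0.7 or 1.5 nM, doubling to 3 µM. Titrations were run without and then with constant ligand in 100 mM Tris-HCl pH 7.5, 80 mM KCl, 4 mM MgCl2, BSA, DTT, yeast tRNA and Tween-20, and green signal was normalised to red-channel RNA signal and control-cluster median Fmax.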

[1] = designed as: OFF switch for flavin mononucleotide, no ligand
[2] = ligand present: flavin mononucleotide, designed as: OFF switch for flavin mononucleotide
[3] = designed as: ON switch for flavin mononucleotide, no ligand
[4] = ligand present: flavin mononucleotide, designed as: ON switch for flavin mononucleotide

Sequence	apparent Kd [1] [nM]	apparent Kd [2] [nM]	apparent Kd [3] [nM]	apparent Kd [4] [nM]
GGAAUACAUGAGGAUCACCCAUGUAAGGAUAUGCUGAUUAACACGGAAUAAUUAUGCAGCAGAAGGUACAAAGG	113	91.1	–	–
UUUUAACAUGAGGAUCACCCAUGUGAGGAUAUCGAAAUUUAUAUUAAUAUUAUUAUAUCGAGAAGGCACAUUUU	92.3	91.3	–	–
ACAUGGAAUACAGGAUAUGUAAGUUUUAAGUGGAUUGGUUAUUACUUUACAACAGAAGGGUAAUACAUGAGGAUCACCCAUGUA	–	–	30.1	25.3
GUAGCUAUCGGAGGAUAUGGGUUGCGGAAACGCACAUGAGGAUCACCCAUGUAAAUAAAUAAUUCCUAGAAGGCCGAUAGCUAC	–	–	21	15
GUCAGCUCGUGAGGAUAUACAACACUGCUUCGGCUGUGUAUUAAGAUCACAUGAGGAUCACCCAUGUAGAAGGCACGAGCUGAU	13.5	202	–	–
CUCCUGUAAGGAUAUCUGACAAGUGACGAAAGUCACAGUUCAGAGAAGGUACAUGAGGAUCACCCAUGUAGAAC	32.2	139	–	–
GCGAUUUUGUAAGGAUAUACACGAGUUUCAAGUGUAGAAGGUACUUACAUGAGGAUCACCCAUGUAUACAUGGAUAAUAGUCGC	–	–	548	84.2
CGGUCAUGAGGAUAUCGAGGUUAGUACAUGAGGAUCACCCAUGUUAUCCAGGUGUCGGUUCGAGAAGGCAUGUCCG	461	753	–	–
CAGAGGAUGUAAGGAUAUCGUCAGGAUAACUGACGAGAAGGUACAUGAGGAUCACCCAUGUAACUCUAAUAAUAAUAACCUCUG	11.7	17.3	–	–
ACAUGAGGAUCACCCAUGUAUACAUAGGAUAUUGGUGAUCAGGGAUGUUUUACAGGAUAUGUCUGCGAGAAGGAUGCAAGUAGU	–	–	238	48.3
CCGGAAAUGCAGGAUAUCGUAUCGGAUACGAUACGAGAAGGGUAUACAUGAGGAUCACCCAUGUGUCCUCCCGG	38.3	109	–	–
GCUUGUGUUGAGGAUAUGCGCCGGCUCGCUGGCGCAGAAGGCGGCACAUGAGGAUCACCCAUGUCAGUUCGCGA	27.5	255	–	–
AUGCUCGUGUGAGGAUAUGCCGCCGUUUCGGCUGCAGAAGGUGCUACGUUACAUGAGGAUCACCCAUGUCUCUGUUGUUUCGUG	–	–	24.4	25.5
UGUCGGAUGUAGAAGGGUAGUACAUGAGGAUCACCCAUGUUAACAUGGAAUACAGGAUAUGCGUAUAGUUUUUAUUAAAUUAUA	108	44.3	–	–
CCAGCAACAUGAGGAUCACCCAUGUAGGAUAUCGCUAUUGUAAUCAUGAAACAUGAUUACAAUAGCGAGAAGGACAUAUGCUUU	11	12	–	–
UUACAGUGCGGGUAGGAUAUGUAGGGUGGUACAUGAGGAUCACCCAUGUAUCCACCCUUCGACCGGCAGAAGGGCCUGUCACUGC	–	–	14.3	14.3
UUGUACAUUCGAGGAUAUCGGAGAGAGAUCAUUCGAGAAGGCGAUUCAUGAUGUAUUAUCCUGGACAUGAGGAUCACCCAUGUA	–	–	111	65.9
GGUACUCAAAGAGUACAAGAAAGAACAUGAGGAUCACCCAUGUAGGAUAUGCUACUCAAAGAGUAGCAGAAGGACAUGUGCAGC	30.6	103	–	–
GUAAAGUGAGGAUAUGGUGAGUAGUGCCUGAGCGCUGCUCACCAGAAGGCACAUGAGGAUCACCCAUGUAUAGC	14.7	27.1	–	–
GGAGCCAGCACCGAGGAUAUUCAUAUUAAAACAUGAGGAUCACCCAUGUAGGCCAGAAGGCCUUGGGAGAAGGCGGACUGGCUCG	–	–	206	11.4
GUUAAGGUAGGAUAUACGAUAAUAUAGGGUAGAUAUAUAACACAUGAGGAUCACCCAUGUAGAAGGACCAAGUG	41.5	170	–	–
AAAACAUGAGGAUCACCCAUGUUUAGAUCGGUCGAUUGAGGUGAGGAUAUACUAAGUUAAGGCUGGUAGAAGGCACUGGGUACA	–	–	62	43.6
UUUUUGUGAGGAUAUGCAAUAUCUUCUAUUUAUUAUUAAUUGCAGAAGGCACAUGAGGAUCACCCAUGUAUUUU	19.2	24.2	–	–
ACAAGAUCAGGAUAUACAUGAGGAUCACCCAUGUAUAUCCAAAAAGGGCCUUCUACAUGUAGAAGGGAUCUUGU	13.1	12.6	–	–
AUAUCUCCCUAGAAGGUGGAACGACAAUUGCAUCACGUAGUUGGCGAUCCAAGGAUAUGGGACAUGAGGAUCACCCAUGUGGAU	–	–	16.4	8.81
AUCAGCUCGUCAGGAUAUACGUCACUGCGUCAGAAGUGUGGUAAGAUCACAUGAGGAUCACCCAUGUAGAAGGGACGAGCUGAU	23.4	253	–	–
AUGGCGACGUAGAAGGGUGACAUGAGGAUCACCCAUGUGCCGAUACUUCUCGAGAUGUGUCGGCCACAGGAUAUACGUACCAUC	–	–	52.3	58.3
UAUUAGUGAGGAUAUGGUAAAGAUAAGAUGAUGAAAGAACUCCAGAAGGCACAUGAGGAUCACCCAUGUAGUAG	21.8	24.6	–	–

Sequence	apparent Kd [1] [nM]	apparent Kd [2] [nM]	apparent Kd [3] [nM]	apparent Kd [4] [nM]
CGGAUCGCAUGAGGAUAUGGUCAGGUUUCCUGACCAGAAGGCAUGUCAUAAGACAUGAGGAUCACCCAUGUAGUUAAGAUCCGA	–	–	577	40.2
AACAGCUCGUCAGGAUAUAUUAUAUUUAUAUGGAUUAAUGUACAUGAGGAUCACCCAUGUAGUUAGUAGAAGGGACGAGCUGAA	8.4	10.8	–	–
AAAGGACGAUUAGGAUAUUCGGUUCAAGGUAAAGAAGAAGGAAUCGUUCCAUACUUAACAUGAGGAUCACCCAUGUGGGUCUAG	34.9	29.5	–	–
AGGUGAGCCGUCAGGAUAUGCGUUCCGUAGGGUCAGCAGAAGGGACAUGAGGAUCACCCAUGUUUCGCACGUGG	34.2	71.1	–	–
UUAUAAAGUGUGAGGAUAUGCUGGUCGAUAGAUCAGCAGAAGGCACAUGAGGAUCACCCAUGUAAUAUAUUUUU	48	239	–	–
AGUAAGAUGCAGAAGGUGUCAGCUAGUGCUACGACAUGAGGAUCACCCAUGUACUAGGUAGAGUACAAGGAUAUGCAUCUUACA	–	–	23	6.15
GCAGCACACAUUAACAUGAGGAUCACCCAUGUCAAAAGACAUGAGGAUAUGCAUCUGAAGAAGAUGCAGAAGGCAUUGUGCUGC	–	–	467	24.2
GCAUUUUAUGCAGGAUAUUGUCUUUGGAUUAAACAAGAAGGGCAUAACAUGAGGAUCACCCAUGUUUUAUAGGUAUAUAUGUUC	14.2	21.6	–	–
AUCGAACAUGAGGAUCACCCAUGUUAGGAUAUUGGAUAGCGCGCUGGUGUAGUGUAUCCAAGAAGGGACUGGUG	66.5	101	–	–
AAUUUGGAGGGAGGAUAUACAUGAGGAUCACCCAUGUAGCCUAACACGGCUCUCAAUUUCCAAGUGUAGAAGGCCCAACGUGUU	13.6	48.8	–	–
UUUGUUGUUGUGAGGAUAUCGUUGAUUUUUUGAAACGAGAAGGCACAUGAGGAUCACCCAUGUUUGUUGUUGGU	66.2	248	–	–
AAAAAGUCAGGAUAUUCGGAAGGGAAAGCGCAAACCCAACCGAAGAAGGGACAUGAGGAUCACCCAUGUAAAAA	26.7	39	–	–
AGCUACGUUUCGUAGCAGUGUCAUCGAGAAGGCUCAAAUACAUGAGGAUCACCCAUGUUAACAUGGGAGGAUAUCGAUGAUACA	–	–	63.6	7.86
GGGUACAUCGGAGGAUAUCAUGUAAAUACAUGAGGAUCACCCAUGUCGAUGGAGACAUCGGACAUUGAGAAGGCCGAUGUACCG	–	–	29.2	5.79
ACAUUGCGAGGAUAUACAUGAGGAUCACCCAUGUGGUGGCAGAUACGGUAGGGCUAGUGUAGAAGGUGUCAUGG	528	435	–	–
AAUUCACAUGAGGAUCACCCAUGUGAGGAUAUGGUUUCGCUGGCCGUAGCCAGUGGAACCAGAAGGCGCGUGAU	56.5	65.2	–	–
CCAGUGUCAGGAUAUAUCACAAAGAACCCAACCGGGCUUUGGUAGAAGGGACAUGAGGAUCACCCAUGUUGUUU	30.9	44	–	–
UGCGUACAAGCAAACAUGAGGAUCACCCAUGUGGUCUCAUGCGAGGAUAUCGGGAAGGAGGAUUCCGAGAAGGUGCGGUGAGCC	–	–	116	27.9
GCCGGUUCAGUUAGGAUAUUCGACACACCUCUCUAGAAGAAGGAACAUGAGGAUCACCCAUGUGAUUCCUACCG	46.7	56.6	–	–
GUGAGGUAAGGAUAUAGUAGUGAAGGUAAGAUAUGAGAAUGCUAGAAGGUACAUGAGGAUCACCCAUGUUCGGG	117	116	–	–
AACCUAAAACAGAAGGCCAAAUACAUGAGGAUCACCCAUGUCGAAUCAUGGAGGAUAUGUUAUUAAUUACUCGCAGAUGAGUGC	–	–	70	7.49
UAUUUACAUGAGGAUCACCCAUGUCAGGAUAUGUUUCUAUCGUCGAAAGAUGAUAUUUGCAGAAGGGACAAUAU	36.1	72.5	–	–
CUUUUGUGAGGAUAUCAGUAGUAGAACAAUAGUACUACUACUGAGAAGGCACAUGAGGAUCACCCAUGUUCCUC	62.5	455	–	–
UUGAGGUGCAAGAAGGGUCACAUGAGGAUCACCCAUGUCAUGUGAAGUCUCGAGAUUUUAUAUGGAUAGGAUAUUGCACCGAAC	–	–	197	98.2
GGGUACAUCUGAGGAUAUCAUGUAAAUACAUGAGGAUCACCCAUGUCGAUGGAGACAUCGGAGAUUGAGAAGGCCGAUGUACCG	–	–	263	14
CUGCCUUAUGUAGGAUAUGCAUAGCAUUGCUAUGCAGAAGGACAUGAGGAUCACCCAUGUAUGUAAUCAAUACAUAUCUGGCAG	20.4	119	–	–
GCCAGCGCAUGAGGAUAUGCUCCCGUUUCGGGAGCAGAAGGCAUGUCAUAAGACAUGAGGAUCACCCAUGUAGUUAAGAUGGCA	–	–	258	13.6
